# Source: PubChem
# Lipid droplet – modulators of hepatic lipid droplet formation | AML12 mouse hepatocytes, oleate lipid droplets, BODIPY imaging | inhibition, % at 6.5 µM | 0.4% of 240,000 active;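 active = lipid droplet intensity inhibited by at least 50%, with more than 500 cells counted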
#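 Assay system: AML12 hepatocytes (mouse); Probe or stimulus: oleic acid at 100 µM to induce lipid droplet formation; Dosing: compound at 6.5 µM only; Schedule: compound with oleate, overnight; Detection: fluorescence imaging, 20x objective, two fields per well; Measure: % inhibition of lipid droplet signal.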
# aDG glyco act – increases alpha dystroglycan glycosylation; Pro5-aDG cells, alpha-DG glycosylation AlphaScreen (IIH6); 0% Pro5, 100% B10-LARGE cell signal; activation, % at 10 µM; 0.22% of 360,000 active; AID 624168;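 active = activation of at least 8% versus controls, or a plate z-score of at least 8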;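 also: Pro5 are CHO cells carrying HIG-tagged alpha-DG that lacks glycosylation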
# NR3A LBD binder – modulates the human NR3A ligand-binding domain | NR3A LBD differential scanning fluorimetry, Tm shift; 0% = protein alone, 100% = glycine-bound protein | Tm shift relative to glycine control, % at 25 µM | 2.5% of 340,000 active;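 active = melting temperature shift of at least 10% of the positive control shift, at one fixed dose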
# GC-B act – GC-B (human) receptor activation; 0.11% of 370,000 active; activation, % at 10 µM; HEK293-GC-B cells, CNP EC30, cGMP TR-FRET; 0% at EC30 CNP, 100% saturating CNP; P20594;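 active = activation at 10 µM reaching about 35% in either raw or pattern-adjusted values, limit read from the data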
# GASC-1 inh – human JMJD2C demethylase inhibition | GST-JMJD2C(1-420) H3K9me3 demethylation, DELFIA europium | inhibition, % at 2.35 µM | 0.069% of 330,000 active;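 active = more than half of a compound's replicate wells show inhibition beyond 50%, single wells judged on their own value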;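 also: signal counts dimethyl H3K9 product captured on neutravidin plate; 0% = median of DMSO wells and 100% = 0.3 times that DMSO median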
# Target sequence (Q9H3R0 1-420 limits assumed): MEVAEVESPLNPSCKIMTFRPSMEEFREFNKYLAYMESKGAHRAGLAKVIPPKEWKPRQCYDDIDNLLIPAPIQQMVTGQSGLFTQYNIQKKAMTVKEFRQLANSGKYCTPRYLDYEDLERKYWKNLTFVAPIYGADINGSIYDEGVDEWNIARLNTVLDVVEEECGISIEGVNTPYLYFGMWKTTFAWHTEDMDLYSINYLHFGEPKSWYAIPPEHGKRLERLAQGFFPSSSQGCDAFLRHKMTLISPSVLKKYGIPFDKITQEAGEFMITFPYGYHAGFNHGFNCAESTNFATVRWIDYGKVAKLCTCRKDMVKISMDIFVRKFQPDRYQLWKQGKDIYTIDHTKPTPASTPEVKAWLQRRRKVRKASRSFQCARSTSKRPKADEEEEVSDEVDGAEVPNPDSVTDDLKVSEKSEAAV
# GC-A act – GC-A (human) enzyme activation; P16066; HEK293 GC-A cells, cGMP TR-FRET, EC30 ANP; 0% at EC30 ANP, 100% saturating ANP; activation, % at 10 µM; 0.14% of 370,000 active; AID 1671463; in the data active = activation above about 40%
# Active calls of the source: *; x = not tested or not shown. Shown are actives, neighbours in structure and some others; about 3% of the full set was active somewhere.
SMILES,Lipid droplet,aDG glyco act,NR3A LBD binder,GC-B act,GASC-1 inh,GC-A act
COc1ccc(S(=O)(=O)Nc2cc(C)ccc2OC)cc1C,-30,0,12*,-9,-21,-11
O=C1CC(SC(=Nc2ccccc2)Nc2ccccc2)C(=O)N1c1cccc(Cl)c1 (stereo unspecified),x,0,10*,3,6,1
CCn1cc(CNC(=O)c2cc(COc3ccc(F)cc3Cl)on2)cn1,8,1,116*,3,1,30
Cc1ccc(-c2csc(-c3c[nH]c4ccccc34)n2)c(C)c1,x,0,24*,-6,-5,2
Cc1ccc(C)c(Oc2cc(NC(=O)CCCn3nc(C)c([N+](=O)[O-])c3C)cc([N+](=O)[O-])c2)c1,-5,4,16*,-6,5,-4
O=C(NC(=S)Nc1ccc(Br)c(Cl)c1)C1CC1,5,0,-2,3,-1,8
COc1ccc(NC(=O)CSc2nncc3ccccc23)cc1,7,0,0,-2,-18,-3
COC(=O)C1=C(C)N(Cc2cccc(C(F)(F)F)c2)C(=NCc2cc(OC)c(OC)c(OC)c2)NC1CCc1ccccc1 (stereo unspecified),x,x,x,-13,x,-19
O=C(CSc1nnc(-c2cnccn2)n1-c1ccccc1)c1ccccc1Br,x,x,x,-14,x,-6
COc1ccc(C2CC(c3cccc(F)c3)=NN2c2ccc(S(N)(=O)=O)cc2)cc1 (stereo unspecified),x,1,37*,7,x,14
CCOC(=O)N1CCC(c2nc3ccccc3[nH]2)CC1,8,0,0,5,53*,-1
O=C(COC(=O)CCCOc1ccc(Cl)cc1Cl)NCc1ccc(F)cc1,-6,0,-10,-3,4,12
Nc1nn2c(C(F)(F)F)cc(=O)[nH]c2c1N=Nc1cccc(F)c1,4,0,21*,x,10,x
Oc1ccc(/C=N/Nc2nc(-c3cccnc3)nc3ccccc23)c(O)c1,-3,0,16*,18,4,13
Nc1cc2c(cc1Cl)-c1ccc([N+](=O)[O-])cc1C2=NO,x,0,477*,-13,x,-2
CCc1nnc(NC(=O)CSc2nc(-c3ccc(F)cc3)cc(-c3ccccc3)c2C#N)s1,6,0,-1,-2,x,9
O=S(=O)(N[C@H]1CCCC[C@@H]1N1CCOCC1)c1ccc(Cl)cc1,x,x,x,-18,x,-13
S=C(NCc1ccccc1)NCc1cccc(CNC(=S)NCc2ccccc2)c1,6,0,20*,-3,2,1
CCC1CCCCN1S(=O)(=O)c1ccc(NC(=O)c2nc(S(C)(=O)=O)ncc2Cl)cc1 (stereo unspecified),24,-1,-8,20,5,42*
O=c1cc(-c2ccc(O)cc2)oc2c(-c3c(O)cc(O)c4c(=O)cc(-c5ccc(O)cc5)oc34)c(O)cc(O)c12,x,0,21*,7,x,-3
O=[N+]([O-])c1c(Nc2ccc(O)cc2)cc(Cl)c2nonc12,x,0,-7,50*,9,62*
Cc1ccc(NC(=O)C2CCC(=O)N2C(=O)OCc2ccccc2)cc1 (stereo unspecified),15,0,4,2,5,1
COc1ccc2nc(NC(=O)c3cccc(N4C(=O)CCC4=O)c3)sc2c1,x,0,1,0,-2,54*
CCCCS(=O)CC(CS(=O)CCCC)OC(=O)c1ccccc1 (stereo unspecified),x,0,-2,2,6,-8
CC(C)(C)C(=O)OC12CCCN(C1)/C(=C/c1ccncc1)C2 (stereo unspecified),x,x,x,-5,x,2
SMILES,Lipid droplet,aDG glyco act,NR3A LBD binder,GC-B act,GASC-1 inh,GC-A act
COc1ccc(-c2c(C(=O)c3ccccc3)[nH]c(N)c2C(=O)NCCc2c[nH]c3ccccc23)cc1,x,x,x,2,x,-4
COc1ccc(NC(=O)c2ccc(-c3ccc([N+](=O)[O-])cc3)o2)cc1,-6,0,25*,0,0,1
COC(=O)C1CN(Cc2cn(Cc3ccc(F)cc3)nn2)CCS(=O)(=O)N1Cc1ccc(F)cc1 (stereo unspecified),x,x,x,-3,x,-1
COc1ccc(-c2ccc3c(c2)C2CC3CCN2C(=O)C2CCCCC2)cc1 (stereo unspecified),x,0,-3,0,x,4
COC(=O)[C@]1(C)N[C@H](CN(C)C(=O)Nc2ccc(C(F)(F)F)cc2)[C@@H]2C(=O)N(C)C(=O)[C@@H]21,x,0,0,1,-4,5
C=CCN(c1ccccc1OC)S(=O)(=O)c1cccc(C(=O)OCC(=O)c2c[nH]c3ccccc23)c1,-36,0,29*,3,-10,-2
O=C(Nc1ccc(Cl)cc1)Nc1ccccc1NS(=O)(=O)c1cccs1,15,0,30*,2,2,7
CC(C)(C)C(=O)c1c(N)[nH]c(C(=O)c2ccccc2)c1-c1ccccc1,x,x,x,4,x,0
Cc1ccc(S(=O)(=O)N2CCOC2CNC(=O)C(=O)NCc2ccc(Cl)cc2)cc1 (stereo unspecified),-8,1,13*,0,-8,1
CC(C)(C)N1C(=O)[C@H]2[C@@H](c3ccc(Br)cc3)N3C(=O)N(c4cccc(Br)c4)C(=O)[C@@]3(Cc3ccccc3)[C@H]2C1=O,-9,1,10*,x,-18,x
COc1cc(C(=O)N(C)CCOc2ccc(C)cc2)ccc1OC1CCN(C(C)=O)CC1,4,0,0,-2,3,5
CCC(=O)NC(=S)Nc1ccc(NC(=O)c2ccc(OC)cc2)cc1,17,0,-4,10,-15,4
O=C(OCc1cn(Cc2ccccc2F)nn1)N1CCOCC1,x,x,x,2,x,3
CC(C)=CCOc1ccc([C@@H]2COc3c(ccc4c3C=CC(C)(C)O4)C2)c(O)c1,x,0,15*,8,20,10
O=C(/C=C/c1ccc(Br)o1)NC(c1ccccc1)c1ccccc1,8,0,20*,-6,26,-3
Cc1ccc(C(=O)N2CCC(Oc3cccnc3)CC2)c(C)c1,x,x,x,6,x,3
CCOc1ccc(NC(=O)Nc2nc(SCC)ns2)cc1,-1,0,37*,6,12,8
O=C(N/N=C/c1ccc(OC(F)F)cc1)c1ccc(CSc2nc3ccccc3[nH]2)cc1,-2,1,26*,1,-6,-3
COC(=O)C1=C(C)N(Cc2ccc(C(F)(F)F)cc2)C(=NCc2ccc3c(c2)OCO3)NC1c1cccc(Cl)c1 (stereo unspecified),x,x,x,-16,x,-19
O=C(N/N=C/c1ccc(-c2ccc([N+](=O)[O-])cc2)o1)C(O)c1ccccc1 (stereo unspecified),12,3,-3,40*,-1,42*
O=C(Nc1ccc2ccccc2c1)NC1CCCCN(Cc2ccc(Cl)cc2)C1=O (stereo unspecified),x,x,x,5,x,5
CC(C)CN1C(=O)[C@@]2(CC(=O)N(C)C2c2ccccc2)c2cc(-n3cc(-c4ccccc4)nn3)ccc21 (stereo partly specified),x,x,x,12,x,3
CCNc1oc(-c2ccccc2F)nc1S(=O)(=O)c1ccccc1,-5,0,-2,x,23,x
Cc1c([N+](=O)[O-])cc(C(=O)Nc2ccc(NC(=O)c3ccco3)cc2)cc1[N+](=O)[O-],-21,0,25*,1,28,-6
Oc1ccc(-c2[nH]ncc2-c2ccc(Br)cc2)c(O)c1,-2,1,7,0,0,67*
